Laboratory results published in ChEMBL document CHEMBL6120993, “Cardenolides in Asclepias syriaca Seeds: Exploring the Legacy of Tadeus Reichstein” (J Nat Prod, 2025).

Columns and labels:
[1] = Inhibition of porcine sodium/potassium-ATPase incubated for 20 mins by Spectrophotometric analysis; set-up: species or system Sus scrofa domesticus
Procedure, shortened: (§1)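 Enzyme was porcine cerebral cortex Na+/K+-ATPase or dissected Oncopeltus fasciatus neural tissue. Six-point 1/10 series (5 × 10⁻³ to 5 × 10⁻⁸ M, in 20% DMSO/H2O) was diluted 1:5 into Tris-buffered ATP, NaCl, KCl, MgCl2 and enzyme, then held 20 min at 37 °C with shaking. SDS stop; Taussky–Shorr phosphate read at 700 nm. KCl-free background contained 10 mM ouabain. Technical triplicates; ouabain reference; 4-parameter logistic mixed model gave IC50.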

[2] = Inhibition of seed bug sodium/potassium-ATPase incubated for 20 mins by Spectrophotometric analysis; set-up: species or system Oncopeltus fasciatus; procedure, shortened: as §1

| Compound | IC50 [1] | IC50 [2] |
| --- | --- | --- |
| C[C@@H]1C[C@@H](O[C@@H]2O[C@H](CO)[C@@H](O)[C@H](O)[C@H]2O)[C@]2(O)O[C@@H]3C[C@@]4(C)[C@@H](C[C@@H]5O[C@]56[C@@H]4[C@H](O)[C@H](O)[C@]4(C)[C@@H](C5=CC(=O)OC5)CC[C@@]46O)C[C@H]3O[C@@H]2O1 | 2.2 µM | 1960 µM |
| C[C@H]1O[C@@H](O[C@H]2CC[C@@]3(C)[C@@H](CC[C@@H]4[C@@H]3C[C@@H](O)[C@]3(C)[C@@H](C5=CC(=O)OC5)CC[C@]43O)C2)[C@H](O)[C@H](O)[C@@H]1O[C@@H]1O[C@H](CO)[C@@H](O)[C@H](O)[C@H]1O | 1.1 µM | 220 µM |
| C[C@H]1O[C@@H](O[C@H]2CC[C@@]3(C)[C@H](C2)C[C@@H]2O[C@]24[C@@H]3CC[C@]2(C)[C@@H](C3=CC(=O)OC3)CC[C@]42O)[C@H](O)[C@H](O)[C@@H]1O[C@@H]1O[C@H](CO)[C@@H](O)[C@H](O)[C@H]1O | 1.1 µM | 830 µM |
| C[C@H]1O[C@@H](O[C@H]2CC[C@@]3(C)[C@H](C2)C[C@@H]2O[C@]24[C@@H]3C[C@@H](O)[C@]2(C)[C@@H](C3=CC(=O)OC3)CC[C@@]24O)[C@H](O)[C@H](O)[C@@H]1O[C@@H]1O[C@H](CO)[C@@H](O)[C@H](O)[C@H]1O | 1.4 µM | 1040 µM |
| C[C@@H]1C[C@@H](O[C@@H]2O[C@H](CO)[C@@H](O)[C@H](O)[C@H]2O)[C@]2(O)O[C@@H]3C[C@@]4(C)[C@@H](C[C@@H]5O[C@]56[C@@H]4[C@H](O)C(=O)[C@]4(C)[C@@H](C5=CC(=O)OC5)CC[C@]64O)C[C@H]3O[C@@H]2O1 | 0.9 µM | 640 µM |
| C[C@@H]1C[C@@]2(N=CCS2)[C@]2(O)O[C@@H]3C[C@@]4(C)[C@@H](C[C@@H]5O[C@]56[C@@H]4[C@H](O)C(=O)[C@]4(C)[C@@H](C5=CC(=O)OC5)CC[C@]64O)C[C@H]3O[C@@H]2O1 | 0.9 µM | 220 µM |
| C[C@H]1O[C@@H](O[C@H]2CC[C@@]3(C)[C@H](C2)C[C@@H]2O[C@]24[C@@H]3C[C@@H](O)[C@]2(C)[C@@H](C3=CC(=O)OC3)CC[C@@]24O)[C@H](O)[C@H](O)[C@@H]1O | 1.4 µM | 1080 µM |
| C[C@@H]1O[C@@H](O[C@H]2C[C@@H](O)[C@]3(CO)[C@H]4[C@H](O)C[C@]5(C)[C@@H](C6=CC(=O)OC6)CC[C@]5(O)[C@@H]4CC[C@]3(O)C2)[C@H](O)[C@H](O)[C@H]1O [OUABAIN] | 0.7 µM | 2100 µM |
